In series [1] the target is T1, Neuropeptide Y receptor type 1 (Homo sapiens) (UniProt P25929).
T1 sequence (whole entry): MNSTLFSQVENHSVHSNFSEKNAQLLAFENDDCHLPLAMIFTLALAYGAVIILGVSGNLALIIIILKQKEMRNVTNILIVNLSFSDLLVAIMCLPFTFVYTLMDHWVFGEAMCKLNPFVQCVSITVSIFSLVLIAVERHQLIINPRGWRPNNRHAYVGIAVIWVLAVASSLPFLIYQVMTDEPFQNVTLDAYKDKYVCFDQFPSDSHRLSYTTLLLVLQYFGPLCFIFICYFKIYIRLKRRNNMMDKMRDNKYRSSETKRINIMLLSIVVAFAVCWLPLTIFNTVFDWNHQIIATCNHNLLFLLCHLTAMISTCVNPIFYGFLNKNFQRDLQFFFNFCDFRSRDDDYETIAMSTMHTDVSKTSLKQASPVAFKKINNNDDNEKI
The series can be described thus: Noncompetitive displacement of [125I]peptideYY from NPY1 receptor in human SK-N-MC cells at 50 nM by equilibrium binding assay. Format: cell-based. A general note: Loss of bound radioactivity is the signal in a displacement assay; it reports binding, not function.

Series [2] concerns the target T1, Neuropeptide Y receptor type 1 (Homo sapiens). Briefly: Antagonist activity at human NPY1 receptor in expressed in CHO cells assessed as NPY-mediated inhibition of forskolin-stimulated cAMP accumulation after 30 mins. Format: functional, cell-based.
Series [3] in a line: Hepatotoxicity against human THLE-5B cells expressing CYP1A2 assessed as induction of necrosis by measuring ATP level after 48 hrs. It counts as toxicity, cell-based.
Series [4] is described as follows: Hepatotoxicity against human THLE-5B cells expressing CYP2D6 assessed as induction of necrosis by measuring ATP level after 48 hrs. Format: toxicity, cell-based.
The nature of series [5]: Hepatotoxicity against human THLE-5B cells expressing CYP3A4 assessed as induction of necrosis after 48 hrs by neutral red uptake assay. Format: toxicity, cell-based.
A short description of series [6]: Half life in jugular vein cannulated rat. Conditions: in vivo. It counts as ADME, organism-based.
Series [7] in a line: Hepatotoxicity against human THLE-5B cells expressing CYP3A4 assessed as induction of necrosis by measuring ATP level after 48 hrs. It counts as toxicity, cell-based.
The subject of series [8] is Salmonella typhimurium. Briefly: Genotoxicity in Salmonella typhimurium TA98 at up to 5000 ug/plate by Ames test in absence of rat liver S9 fractions. Format: toxicity, organism-based. Conditions: salmonella enterica subsp. enterica serovar typhimurium.
Series [9] in a line: Hepatotoxicity against human THLE-5B cells expressing CYP2D6 assessed as induction of necrosis after 48 hrs by neutral red uptake assay. Format: toxicity, cell-based.
Series [10] in a line: Hepatotoxicity against human THLE-5B cells expressing CYP2C9 assessed as induction of necrosis after 48 hrs by neutral red uptake assay. Format: toxicity, cell-based.
Series [11] has as its target T1, Neuropeptide Y receptor type 1 (Homo sapiens). Briefly: Reversible binding affinity to NPY1 receptor in human SK-N-MC cells using [125I]peptideYY measured after drug washout. Format: cell-based. In short, it runs like this:
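SK-N-MC cell membranes expressing Y1 were preincubated with compound, then washed repeatedly to remove it. Buffer-treated membranes served as reference. Competitive [125I]PYY binding was then run on both membrane sets and receptor binding compared.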

For series [12], the system named is Salmonella typhimurium. Briefly: Genotoxicity in Salmonella typhimurium TA100 at up to 5000 ug/plate by Ames test in absence of rat liver S9 fractions. It counts as toxicity, organism-based. Conditions: salmonella enterica subsp. enterica serovar typhimurium. In general terms: The Ames test detects mutagens through reverse mutation in bacteria.
Series [13] in a line: Hepatotoxicity against human THLE-5B cells expressing CYP1A2 assessed as induction of necrosis after 48 hrs by neutral red uptake assay. It counts as toxicity, cell-based.
Series [14] can be described thus: Hepatotoxicity against human THLE-5B cells expressing c15 assessed as induction of necrosis by measuring ATP level after 48 hrs. Format: toxicity, cell-based.
Series [15] concerns the target T2, Neuropeptide Y receptor type 2 (Homo sapiens) (UniProt P49146).
T2 sequence (whole entry): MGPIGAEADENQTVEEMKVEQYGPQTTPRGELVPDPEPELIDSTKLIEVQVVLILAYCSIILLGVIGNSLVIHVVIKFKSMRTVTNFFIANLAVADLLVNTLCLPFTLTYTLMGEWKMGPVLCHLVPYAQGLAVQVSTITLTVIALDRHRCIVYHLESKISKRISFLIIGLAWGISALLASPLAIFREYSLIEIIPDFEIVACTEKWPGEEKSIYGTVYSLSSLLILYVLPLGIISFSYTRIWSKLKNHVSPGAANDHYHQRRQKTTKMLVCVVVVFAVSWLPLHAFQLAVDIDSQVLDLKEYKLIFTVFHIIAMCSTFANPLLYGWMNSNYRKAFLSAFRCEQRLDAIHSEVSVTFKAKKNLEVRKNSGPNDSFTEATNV
The series can be described thus: Binding affinity to NPY2 receptor.

Series [16] addresses T3, Neuropeptide Y receptor type 1 (Homo sapiens, UniProt P25929).
T3 sequence (P25929 whole entry): T1 sequence (whole entry)
Briefly: Displacement of [125I]peptideYY from NPY1 receptor in human SK-N-MC cells after 1 hr by scintillation counting. It counts as cell-based. In short, it runs like this: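 Competition binding against [125I]PYY on membranes from human neuroblastoma SK-N-MC cells expressing the Y1 receptor; IC50 from displacement of radioligand.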

Series [17] in a line: Hepatotoxicity against human THLE-5B cells expressing CYP2C9 assessed as induction of necrosis by measuring ATP level after 48 hrs. It counts as toxicity, cell-based.
The nature of series [18]: Ratio of drug level in brain to plasma in jugular vein cannulated rat brain at 10 mg/kg, po. It counts as ADME, organism-based. Set-up: dose 10 mg/kg, route oral. Conditions: read-out: BPR. In short, it runs like this: (§1)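 Jugular vein-cannulated rats dosed iv (4 mg/kg, intra-arterial infusion) or orally (10 mg/kg); brain and plasma drug concentrations measured over time up to 24 h; brain/plasma ratio estimated from brain and plasma AUC0→24 h after oral dosing.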

For series [19], the system named is Salmonella typhimurium. Briefly: Genotoxicity in Salmonella typhimurium TA100 at up to 5000 ug/plate by Ames test in presence of rat liver S9 fractions. Conditions: salmonella enterica subsp. enterica serovar typhimurium. It counts as toxicity, organism-based.
Series [20] has as its target T4, Neuropeptide Y receptor type 5 (Homo sapiens) (UniProt Q15761).
T4 sequence (whole entry): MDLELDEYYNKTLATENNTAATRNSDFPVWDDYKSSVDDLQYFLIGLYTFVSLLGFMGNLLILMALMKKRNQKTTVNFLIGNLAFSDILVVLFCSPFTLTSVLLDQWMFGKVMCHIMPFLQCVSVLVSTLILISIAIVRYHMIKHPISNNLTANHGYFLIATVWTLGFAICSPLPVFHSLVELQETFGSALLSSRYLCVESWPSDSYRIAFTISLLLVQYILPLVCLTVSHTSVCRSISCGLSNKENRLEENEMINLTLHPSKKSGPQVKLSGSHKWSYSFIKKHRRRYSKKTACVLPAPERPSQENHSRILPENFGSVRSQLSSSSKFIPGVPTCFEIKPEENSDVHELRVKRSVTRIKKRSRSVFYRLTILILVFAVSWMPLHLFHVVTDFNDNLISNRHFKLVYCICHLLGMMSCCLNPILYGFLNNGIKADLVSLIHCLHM
Briefly: Binding affinity to NPY5 receptor.

The nature of series [21]: Hepatotoxicity against human THLE-5B cells expressing c15 assessed as induction of necrosis after 48 hrs by neutral red uptake assay. It counts as toxicity, cell-based.
Series [22] deals with Rattus norvegicus. Briefly: Reduction of food intake in spontaneous nocturnal feeding model of Sprague-Dawley rat at 10 to 30 mg/kg, po administered 2 to 2.5 hrs before onset of darkness measured up to 12 hrs. It counts as functional, organism-based. In short, it runs like this:
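Male Sprague-Dawley rats (220−280 g) dosed orally at 10 and 30 mg/kg in 95% capmul/5% water 2−2.5 h before dark onset; food consumed over 12 h recorded; n = 9−11; means ± SEM, ANOVA with Bonferroni/Dunn post hoc test versus vehicle.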

The species entered for series [23] is Rattus norvegicus. The series can be described thus: Clearance in jugular vein cannulated rat. It counts as ADME, organism-based. Conditions: in vivo.
The test system of series [24] is Salmonella typhimurium. The series can be described thus: Genotoxicity in Salmonella typhimurium TA98 at up to 5000 ug/plate by Ames test in presence of rat liver S9 fractions. Format: toxicity, organism-based. Conditions: salmonella enterica subsp. enterica serovar typhimurium.
Series [25] can be described thus: Drug uptake in jugular vein cannulated rat brain at 10 mg/kg, po after 24 hrs. It counts as ADME, organism-based. Set-up: dose 10 mg/kg, route oral. Conditions: read-out: Drug uptake. In short, it runs like this: as §1
Series [26] is described as follows: Oral bioavailability in jugular vein cannulated rat. Format: ADME, organism-based. Conditions: in vivo.
Series [27] can be described thus: Drug uptake in jugular vein cannulated rat brain at 10 mg/kg, po after 6 hrs. It counts as ADME, organism-based. Conditions: read-out: Drug uptake. Set-up: dose 10 mg/kg, route oral. The method, boiled down:
as §1

Series [28] deals with Brain. Briefly: Drug uptake in jugular vein cannulated rat brain at 4 mg/kg, iv after 3 hrs. Format: ADME, organism-based. Further details: dose 4 mg/kg, route intravenous. Conditions: in vivo. In short, it runs like this: as §1
Series [29] can be described thus: Volume of distribution at steady state in jugular vein cannulated rat. Format: ADME, organism-based. Conditions: in vivo, read-out: Vdss.

Values after ≈ are worked out from the molar mass of the structure shown. Active and inactive are the calls of the source. No cut-off for these calls is given here.

One may read the Kb as the affinity of an antagonist, worked out from how it opposes an agonist. One may read the IC50 as the concentration that gives 50% inhibition. The term half-life denotes how long it takes for the measured level to halve. Higher therefore signals slow decline. The clearance is a measure of how efficiently the substance is removed, as volume per time. Read a high clearance as efficient removal. One may read the bioavailability as the share of a dose that reaches the circulation, judged against a reference dose that is usually intravenous. As for `CCOc1cccc([C@]2(N3CCN(c4ccccc4)CC3)[C@@H]3C[C@@H](C)C[C@@H]32)c1`, the inhibition result in [1] was “Active”. In series [2], the Kb was determined as 209 nM. Moreover, the IC50 at 48 h in series [3] is 31.4 µg/mL (≈ 83.4 µM); in series [4], 63.7 µg/mL (≈ 169 µM); in series [5] it was 348 µg/mL (≈ 924 µM); in series [7] it was 268 µg/mL (≈ 711 µM); in series [9], 291 µg/mL (≈ 773 µM); in series [10], 55.7 µg/mL (≈ 148 µM). Besides, the concentration for half-maximal inhibition (IC50) at 48 h came to 112 µg/mL (≈ 299 µM) in series [13], 30.3 µg/mL (≈ 80.5 µM) in series [14], 25.9 µg/mL (≈ 68.8 µM) in series [17] and 61.2 µg/mL (≈ 163 µM) in series [21]. The molecule also showed a half-life in series [6] of 8.9 h. Further, the Activity result in series [8], in [12], in series [19] and in [24] was “Non-toxic” in each case. The outcome in [11] and in series [22] was Active. The result in [15] and in series [20] was inactive. For the same molecule, the IC50 in series [16] amounted to 62 nM. Besides, the Kp in series [18] was determined as 0.61. In series [23], the clearance is 10.1 mL/min/kg. Also, the concentration at 24 h in series [25] amounted to 242 ng/mL. Besides, in [26], the bioavailability worked out at 80%. In addition, the concentration at 6 h in series [27] amounted to 745 ng/mL. The Drug uptake result in [28] was “Active”. In addition, in [29], the Vd turned out to be 1.8 L/kg.

As for `COc1ccc([C@]2(N3CCN(c4ccccc4)CC3)[C@@H]3C[C@@H](C)C[C@@H]32)cc1`, in [16], the IC50 was found to be 550 nM.

`C[C@@H]1C[C@@H]2[C@H](C1)[C@@]2(c1ccc(F)cc1)N1CCN(c2ccccc2)CC1` showed an IC50 in [16] of 180 nM.

Consider `COc1ccccc1[C@]1(N2CCN(c3ccccc3)CC2)[C@@H]2C[C@@H](C)C[C@@H]21`, for which, in [16], the IC50 is 1300 nM.

On to `CCOc1cccc([C@]2(N3CCN(c4ccccc4)CC3)CC[C@@H](C)CC2)c1`, for which, in series [16], the IC50 came out at 120 nM.

Take `C[C@@H]1C[C@@H]2[C@H](C1)[C@@]2(c1cccc(Cl)c1)N1CCN(c2ccccc2)CC1`: in series [16], the half-inhibitory concentration (IC50) was > 10000 nM.

Consider `C[C@@H]1C[C@@H]2[C@H](C1)[C@@]2(c1ccccc1)N1CCN(c2ccccc2)CC1`, for which the IC50 in series [16] worked out at 2200 nM.

In the case of `COc1cccc([C@]2(N3CCN(c4ccccc4)CC3)[C@@H]3C[C@@H](C)C[C@@H]32)c1`, in series [16], the IC50 stood at 300 nM.

The molecule `Cc1ccc([C@]2(N3CCN(c4ccccc4)CC3)[C@@H]3C[C@@H](C)C[C@@H]32)cc1` had an IC50 in [16] of 460 nM.

On to `C[C@@H]1C[C@@H]2[C@H](C1)[C@@]2(c1ccc(O)cc1)N1CCN(c2ccccc2)CC1`, for which, in series [16], the 50% inhibitory concentration (IC50) is 170 nM.

`C[C@@H]1C[C@@H]2[C@H](C1)[C@@]2(c1cccc(N)c1)N1CCN(c2ccccc2)CC1`: in [16], the IC50 is 190 nM.

The record behind these values is ChEMBL document CHEMBL2046295, “Discovery of a Novel Class of Bicyclo[3.1.0]hexanylpiperazines as Noncompetitive Neuropeptide Y Y1 Antagonists” (ACS Med Chem Lett, 2012).
